Measured values from different studies.
Compare with care: the assays were run in different laboratories.
Tspo: Translocator protein (Tspo, Rattus norvegicus, UniProt P16257)
ADRA1A: Alpha-1A adrenergic receptor (ADRA1A, Homo sapiens, UniProt P35348)
PPARD: Peroxisome proliferator-activated receptor delta (PPARD, Homo sapiens, UniProt Q03181)
HRH2: Histamine H2 receptor (HRH2, Homo sapiens, UniProt P25021)

Structure (SMILES)	target	test	conditions	Ki [nM]
CNC(=O)[C@@]12C[C@@H]1[C@@H](n1cnc3c(NC)nc(C#Cc4ccc(F)c(F)c4)nc31)[C@H](O)[C@@H]2O	Tspo	ligand displacement, radioligand	–	> 10000
CCCCN1CCC(COC(=O)c2ccc(N)c(OCF)c2)CC1	ADRA1A	cell-free assay, radioligand	–	> 10000
O[C@@H]1[C@H](O)[C@@H]2C[C@@H]2[C@H]1n1cnc2c(NCc3cccc(Cl)c3)ncnc21	Tspo	ligand displacement, radioligand	–	> 10000
OCCCN1CC[C@@H]2C[C@H]1c1cc(-c3ccc(C(F)(F)F)cc3)ccc12	ADRA1A	ligand displacement, radioligand	–	1990
Oc1cccc(Nc2nc(-c3ccc(F)cc3F)cs2)c1	Kappa-type opioid receptor (Oprk1, Rattus norvegicus, UniProt P34975)	cell-free assay, radioligand	–	2200
Cc1c(C)c2c(c(C)c1O)CCC(C)(COc1ccc(CC3SC(=O)NC3=O)cc1)O2 (stereo not shown)	PPARD	cell-free assay	–	26200
Cc1nc2cc(OCCCCN3CCN(c4cccc(Cl)c4Cl)CC3)ccc2s1	HRH2	ligand displacement, radioligand	–	680
C[C@H]1Oc2cc(cnc2N)-c2c(nn(C)c2C#N)CN(C)C(=O)c2ccc(F)cc21	Focal adhesion kinase 1 (PTK2, Homo sapiens, UniProt Q05397)	cell-free assay	lysate	10.3
CCCCC(=O)[C@@]12C[C@@H]1[C@@H](n1ccc3c(NC)nc(C#Cc4ccc(Cl)s4)nc31)[C@H](O)[C@@H]2O	Tspo	ligand displacement, radioligand	–	> 10000
COc1ccccc1N1CCN(CCCCN2CCc3ccccc3C2=O)CC1	ADRA1A	ligand displacement, radioligand	–	11.1
CCc1nc2cc(OCCCCN3CCC(c4cccc(Cl)c4Cl)CC3)ccc2s1	HRH2	ligand displacement, radioligand	–	2100
CCNc1nc(C#Cc2ccccc2)nc2c1ncn2[C@H]1[C@H](O)[C@H](O)[C@@H]2C[C@@H]21	Tspo	ligand displacement, radioligand	–	> 10000
CC[C@H](NC(=O)[C@H](CS(=O)(=O)CC1CC1)N[C@@H](c1ccc(F)cc1)C(F)(F)F)C(=O)C(=O)NC1CC1	Cathepsin S (CTSS, Homo sapiens, UniProt P25774)	enzyme activity, inhibitor, fluorescence	with preincubation	0.13
CC1(C)C=Cc2c(cc3oc(-c4ccccc4)c(O)c(=O)c3c2O)O1	PPARD	ligand displacement, TR-FRET	–	1300
CNC(=O)[C@@]12C[C@@H]1[C@@H](n1cnc3c(NC)nc(C#Cc4ccccc4Cl)nc31)[C@H](O)[C@@H]2O	Tspo	ligand displacement, radioligand	–	> 10000
O=C1c2ccccc2CCN1CCCCN1CCN(c2cccc(Cl)c2Cl)CC1	ADRA1A	ligand displacement, radioligand	–	117
